One data set deals with RAW macrophages. In words: Cytotoxicity of MAPK inhibitors. Format: cell-based, mouse. To be noted: unpublished data.
In the next data set the test system is p300 HAT domain. In words: In vitro acetylation of MKP-1 docking domain peptides by p300. It counts as biochemical. As to conditions: recombinant p300 HAT domain, labelled acetyl-CoA, 30°C 10 min, autoradiography.
In the next data set the test system is NOS2. The data set can be described thus: NOS2 protein levels by immunoblot in RAW cells. Format: cell-based, mouse. To be noted: macrophages, TLR agonist 16 h. Put shortly:
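RAW 264.7 cells were handled in two ways. For agonist response, cells were exposed to the TLR agonists PGN, poly(I:C), LPS or E. coli for 16 h, with or without TSA. For TSA dose-response, cells were pretreated with increasing TSA for 1 h, then given LPS 100 ng/ml for 6 h, with ERα as the blot control. In both, lysates were immunoblotted for NOS2.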
(Immunoblotting shows a protein as a band on a membrane.)

The test system of a further data set is HEK293 cells. The data set can be described thus: Acetylation of HA-MKP-1 in HEK293 cells. To be noted: IP acetyl-lysine, blot HA. Format: cell-based.
Another data set concerns p38. In words: Phospho-p38 in MKP-1 KO MEFs rescued with MKP-1. It counts as cell-based, mouse. As to conditions: 4-HT, then LPS and TSA 1 h. Put shortly: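 MKP-1−/− fibroblasts were immortalized with SV40 T-antigen and transfected with MKP-1(WT)-ERα or MKP-1(K57R)-ERα. Expression was induced with 200 nM 4-hydroxytamoxifen, then cells were treated with LPS and TSA for 1 h. Lysates were immunoblotted for phospho-p38, total p38 and the ER tag.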

For a further data set, the system named is TNF-α. In words: LPS-induced TNF-α RNA in MKP-1 KO MEFs rescued with MKP-1. Format: cell-based, mouse. To be noted: 4-HT, then LPS and TSA 1 h; RT-PCR.
For the next data set, the system named is phospho-p38. In words: Dephosphorylation of recombinant phospho-p38 by recombinant MKP-1. It counts as biochemical. To be noted: for dephosphorylation of phospho-p38, without p300: recombinant MKP-1, immunoblot; for dephosphorylation of phospho-p38, effect of adding p300: recombinant MKP-1 acetylated with p300, immunoblot. Put shortly:
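Recombinant His-MKP-1 made from pRSET-His-MKP-1 by in vitro transcription and translation. It was incubated with recombinant p300 and cold acetyl-CoA, or with control. It was then incubated with recombinant phospho-p38, and remaining phospho-p38 was detected by immunoblotting.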

A short description of a further data set: MKP-1 catalytic. Format: biochemical. To be noted: OMFP, A 477 nm, 30°C, 0–40 min, n = 2 ± SD. Put shortly:
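Recombinant MKP-1 (0.66 μg) was acetylated or not with recombinant p300 HAT (2.5 μg) and 5 μl of 1 mM acetyl-CoA stock for 30 min at 30°C. Recombinant p38 (2 μg) or control was added for 1 h at 30°C. The substrate 3-O-methylfluorescein phosphate was then added and A477 nm monitored at 30°C. n = 2, ± SD.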

Numbering of substitutions follows the chain as printed. Names may count otherwise. “And” between values parts separate entries of the source, which are not always exact repeats. Equal entries are not always repeated. “Also recorded” adds a separate entry of the source.

Turning to `C[S+]([O-])c1ccc(-c2nc(-c3ccncc3)c(-c3ccc(F)cc3)[nH]2)cc1` (centres unmarked) [SB203580], the cytotoxicity result with RAW macrophages was “not cytotoxic”.

For `Oc1c2ccccc2c2c3c(cccc13)N=N2` [SP600125], the cytotoxicity result with RAW macrophages is given as “not cytotoxic”.

In the case of `N#CC(=C(/N)Sc1ccccc1N)/C(C#N)=C(/N)Sc1ccccc1N` [U0126], the cytotoxicity entry in the data set on RAW macrophages is “not cytotoxic”. Consider “RFSTIVRRRAKGAMGLEHIVPNAELRGRLLA [MKP-1(47–76)(WT)]”, for which, in the data set on p300 HAT domain, the “acetylation of peptide by p300” value was “p300 acetylates MKP-1(47–76)”. With “RFSTIVRRRARGAMGLEHIVPNAELRGRLLA [MKP-1(47–76)(K57R)]”, the “acetylation of peptide by p300” value in the data set on p300 HAT domain is given as “p300 cannot acetylate MKP-1(47–76)(K57R)”. For peptidoglycan, the “NOS2 expression, activation by TLR agonist alone” value in the data set with NOS2 was “can activate NOS2 expression in macrophages”.

B1: HA-MKP-1(K57R) (protein, UniProt P28562 1-367, looked up, variant K57R)
Dual specificity protein …: MVMEVGTLDAGGLRALLGERAAQCLLLDCRSFFAFNAGHIAGSVNVRFSTIVRRRARGAMGLEHIVPNAELRGRLLAGAYHAVVLLDERSAALDGAKRDGTLALAAGALCREARAAQVFFLKGGYEAFSASCPELCSKQSTPMGLSLPLSTSVPDSAESGCSSCSTPLYDQGGPVEILPFLYLGSAYHASRKDMLDALGITALINVSANCPNHFEGHYQYKSIPVEDNHKADISSWFNEAIDFIDSIKNAGGRVFVHCQAGISRSATICLAYLMRTNRVKLDEAFEFVKQRRSIISPNFSFMGQLLQFESQVLAPHCSAEAGSPAMAVLDRGTSTTTVFNFPVSIPVHSTNSALSYLQSPITTSPSC
modifications: HA tag
For the molecule B1, in the data set with HEK293 cells, the “acetylation of HA-MKP-1 in cells in response to LPS and TSA” value was “MKP-1(K57R) is not”.

B2: MKP-1(K57R) (protein, UniProt P28562 1-367, looked up, variant K57R)
Dual specificity protein …: B1 Dual specificity protein …
For the molecule B2, in the data set on p38, the “effect of TSA on phospho-p38 in MKP-1 KO MEFs after ectopic expression” value is reported as “cannot restore the effects of TSA upon phospho-p38”. Besides, the “effect of TSA on LPS-induced TNF-α in MKP-1 KO MEFs after ectopic expression” value with TNF-α is “not with MKP-1(K57R)”. In the data set with phospho-p38, the “dephosphorylation of phospho-p38, without p300” value is “can decrease the phosphorylation of p38” and the “dephosphorylation of phospho-p38, effect of adding p300” value is given as “no further effect on MKP-1 dephosphorylation of p38”.

B3: MKP-1: Recombinant MKP-1, acetylated or not with p300 and acetyl-CoA (protein, UniProt P28562 1-367, looked up)
Dual specificity protein …: B1 Dual specificity protein … with R57K
modifications: optionally acetylated
With B3, the “phosphatase activity, effect of recombinant p38” value in the data set “MKP-1 catalytic” is “increases the phosphatase activity of MKP-1”. In addition, in “MKP-1 catalytic” (p300 and acetyl-CoA 30 min at 30°C, then p38 1 h at 30°C), the “increase of phosphatase activity by acetylation in the presence of p38” value was ~125% and > 100%. The “phosphatase activity, effect of acetylation without p38” value in the data set “MKP-1 catalytic” (p300 and acetyl-CoA) was “negligible effect on phosphatase activity; also recorded: does not affect phosphatase activity of the enzyme alone”.

B4: MKP-1(WT): recombinant or ectopically expressed wild-type MKP-1 (protein)
chain: MVMEVGILDAGGLRALLREGAAQCLLLDCRSFFAFNAGHIAGSVNVRFSTIVRRRAKGAMGLEHIVPNAELRGRLLAGAYHAVVLLDERSASLDGAKRDGTLALAAGALCREARSTQVFFLQGGYEAFSASCPELCSKQSTPTGLSLPLSTSVPDSAESGCSSCSTPLYDQGGPVEILSFLYLGSAYHASRKDMLDALGITALINVSANCPNHFEGHYQYKSIPVEDNHKADISSWFNEAIDFIDSIKDAGGRVFVHCQAGISRSATICLAYLMRTNRVKLDEAFEFVKQRRSIISPNFSFMGQLLQFESQVLAPHCSAEAGSPAMAVLDRGTSTTTVFNFPVSIPVHPTNSALNYLKSPITTSPSC
modifications: left off: ERα ligand-binding domain, end not stated, kept
In the case of B4, the “effect of TSA on phospho-p38 in MKP-1 KO MEFs after ectopic expression” value with p38 is recorded as “restores the ability of TSA to decrease phospho-p38 levels”. Further, in the data set with phospho-p38, the “dephosphorylation of phospho-p38, without p300” value is recorded as “reduces phosphorylation of p38” and the “dephosphorylation of phospho-p38, effect of adding p300” value is on record as “further decrease in phosphorylation of p38”.

Source of the values: publication PMC2413043 (The Journal of Experimental Medicine, 2008).
